molecular target: T1, 5-hydroxytryptamine receptor 2C (Homo sapiens, UniProt P28335); test: Binding affinity to 5-HT2C receptor (unknown origin); settings: not given
T1 sequence (P28335 whole entry): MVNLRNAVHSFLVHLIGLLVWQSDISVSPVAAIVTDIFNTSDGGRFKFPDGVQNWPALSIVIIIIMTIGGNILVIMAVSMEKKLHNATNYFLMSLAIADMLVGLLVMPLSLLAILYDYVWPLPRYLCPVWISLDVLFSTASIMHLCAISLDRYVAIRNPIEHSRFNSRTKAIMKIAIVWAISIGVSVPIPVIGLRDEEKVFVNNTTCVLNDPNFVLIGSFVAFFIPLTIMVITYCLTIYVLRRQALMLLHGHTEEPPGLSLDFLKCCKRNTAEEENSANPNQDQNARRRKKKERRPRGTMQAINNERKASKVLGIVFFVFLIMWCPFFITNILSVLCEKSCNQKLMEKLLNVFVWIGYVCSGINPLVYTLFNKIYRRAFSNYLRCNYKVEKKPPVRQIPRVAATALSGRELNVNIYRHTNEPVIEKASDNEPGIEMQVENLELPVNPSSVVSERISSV

In the case of `O=C1CC(c2ccccc2)CN1c1cnc2c(N3CCNCC3)cccc2c1` (single isomer, unassigned; enantiomer 1), the Ki is reported as over 30000 nM.

molecular target: T2, 5-hydroxytryptamine receptor 6 (Homo sapiens, UniProt P50406); test: Displacement of [3H]LSD from human recombinant 5-HT6 receptor expressed in CHO-K1 cell membrane after 3 hrs by liquid scintillation counting analysis; format: cell membranes; settings: not given
How it was run: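 Membranes from CHO-K1 cells stably expressing human 5-HT6, 1.75 µg protein, preincubated with scintillation beads 30 min at 4 °C. Buffer was 50 mM Tris-HCl pH 7.4, 4 mM CaCl2, saponin, 0.1% ascorbic acid. Incubated 3 h at room temperature with 4 nM [3H]LSD (Kd 2.3 nM) over half-log dilutions. Nonspecific binding defined with 10 µM serotonin. IC50 from variable-slope fit, Ki by Cheng-Prusoff, mean of three experiments.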

T2 sequence (P50406 whole entry): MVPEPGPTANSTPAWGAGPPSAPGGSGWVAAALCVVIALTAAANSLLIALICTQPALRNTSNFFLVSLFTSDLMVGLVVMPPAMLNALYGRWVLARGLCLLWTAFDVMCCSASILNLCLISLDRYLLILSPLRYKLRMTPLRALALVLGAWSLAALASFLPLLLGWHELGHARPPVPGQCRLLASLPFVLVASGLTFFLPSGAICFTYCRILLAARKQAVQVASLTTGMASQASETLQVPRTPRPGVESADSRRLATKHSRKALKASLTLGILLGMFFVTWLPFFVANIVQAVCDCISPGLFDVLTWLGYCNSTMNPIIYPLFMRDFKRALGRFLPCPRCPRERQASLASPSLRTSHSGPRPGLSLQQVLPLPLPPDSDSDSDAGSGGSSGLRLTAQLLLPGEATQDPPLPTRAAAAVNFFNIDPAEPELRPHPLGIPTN

Point of comparison: `O=C1OC(c2ccccc2Cl)CN1c1cccc(N2CCNCC2)c1` (racemic), Ki 140 nM. Against it:
- O=C1CCCN1c1cnc2c(N3CCNCC3)cccc2c1 — 35-fold higher, 4900 nM
- COc1cc(OC)cc(N2C(=O)CSC23C(=O)Nc2ccccc23)c1 (racemic) — 1.6-fold lower, 88 nM
- O=C1CSC2(C(=O)Nc3ccccc32)N1c1ccccc1 (racemic) — 41-fold higher, 5700 nM
- O=C1CC(c2ccccc2)CN1c1ccc2c(c1)CCNCC2 (racemic) — 2.6-fold lower, 54 nM
- O=C1CC(c2ccccc2Cl)CN1c1ccc2c(c1)CCNCC2 (racemic) — within 1.5-fold, 100 nM
- Clc1ccccc1C1CCN(c2ccc3c(c2)CCNCC3)C1 (racemic) — 4.6-fold higher, 650 nM
- O=C1CC(c2ccccc2)CN1c1ccc2c(c1)CCCNC2 (racemic) — 8.6-fold higher, 1200 nM
- O=C1CC(c2ccccc2)CN1c1ccc2c(c1)CNCC2 (racemic) — the same, 140 nM
- O=C1CC(c2ccccc2)CN1c1cccc(C2CCNCC2)c1 (racemic) — 2-fold lower, 70 nM
- O=C1CC(c2ccccc2)CN1c1cccc(N2CCNCC2)c1 (racemic) — 1.7-fold lower, 84 nM
- O=C1CC(c2ccccc2)CN1c1cccc(N2CCNCC2)n1 (racemic) — 2.9-fold lower, 48 nM
- O=C1CC(c2ccccc2)CN1c1cncc(N2CCNCC2)c1 (racemic) — 29-fold higher, 4100 nM
- CN1CCN(c2ncc(N3CC(c4ccccc4)CC3=O)s2)CC1 (racemic) — higher, > 30000 nM
- O=C1CC(c2ccccc2)CN1c1cnc2c(N3CCNCC3)cccc2c1 (racemic) — 54-fold lower, 2.6 nM
- O=C1CC(c2ccccc2)CN1c1ccc2c(N3CCNCC3)ccnc2c1 (racemic) — 2.5-fold lower, 55 nM
- O=C1CC(c2ccccc2)CN1c1cnc2c(N3CCCNCC3)cccc2c1 (racemic) — 14-fold lower, 10 nM
- O=C1OC(c2ccccc2)CN1c1ccc2c(c1)CCNCC2 (racemic) — 8.8-fold lower, 16 nM
- O=C1OC(c2ccccc2F)CN1c1ccc2c(c1)CCNCC2 (racemic) — 9.3-fold lower, 15 nM
- O=C1OC(c2ccccc2Cl)CN1c1ccc2c(c1)CCNCC2 (racemic) — 3-fold lower, 47 nM
- COc1ccccc1C1CN(c2ccc3c(c2)CCNCC3)C(=O)O1 (racemic) — 1.6-fold lower, 87 nM
- O=C1OC(c2cccc(Cl)c2)CN1c1ccc2c(c1)CCNCC2 (racemic) — 14-fold lower, 10 nM
- O=C1OC(c2ccccc2Cl)CN1c1cccc(OC2CCNCC2)c1 (racemic) — 1.7-fold higher, 240 nM
- O=C1OC(c2ccccc2Cl)CN1c1ccc(N2CCNCC2)cc1 (racemic) — 14-fold higher, 1900 nM
- O=C1OC(c2ccccc2Cl)CN1c1ccc2c(c1)CNCC2 (racemic) — within 1.5-fold, 150 nM
- O=C1OC(c2ccccc2Cl)CN1c1ccc2c(c1)CCNC2 (racemic) — 2.4-fold higher, 330 nM

test system: Brain; test: Drug uptake in rat brain at 5 mg/kg, po after 6 hrs; format: ADME, organism-based; set-up: dose 5 mg/kg, route oral; settings: in vivo; call rule not given here
How it was run: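 Rats dosed orally at 5 mg/kg. Compound measured in brain 6 h after dosing.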

In the case of `O=C1CC(c2ccccc2)CN1c1cnc2c(N3CCNCC3)cccc2c1` (single isomer, unassigned; enantiomer 1), the Drug uptake is reported as “Active”.

molecular target: 5-hydroxytryptamine receptor 2A (Homo sapiens, UniProt P28223); test: Binding affinity to 5-HT2A receptor (unknown origin); settings: not given
Sequence (P28223 whole entry): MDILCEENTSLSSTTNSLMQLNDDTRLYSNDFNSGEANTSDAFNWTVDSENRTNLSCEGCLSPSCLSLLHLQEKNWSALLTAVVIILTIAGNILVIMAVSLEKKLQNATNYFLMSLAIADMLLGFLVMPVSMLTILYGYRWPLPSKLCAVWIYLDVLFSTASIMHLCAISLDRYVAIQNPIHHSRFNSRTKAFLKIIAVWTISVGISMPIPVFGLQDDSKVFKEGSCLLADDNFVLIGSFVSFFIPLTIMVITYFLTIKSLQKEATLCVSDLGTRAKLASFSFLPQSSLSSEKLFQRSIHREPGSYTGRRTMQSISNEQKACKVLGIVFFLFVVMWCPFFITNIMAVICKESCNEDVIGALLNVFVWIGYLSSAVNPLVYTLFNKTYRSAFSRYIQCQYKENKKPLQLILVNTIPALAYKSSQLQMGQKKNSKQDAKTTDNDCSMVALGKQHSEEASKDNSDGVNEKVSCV

With `O=C1CC(c2ccccc2)CN1c1cnc2c(N3CCNCC3)cccc2c1` (single isomer, unassigned; enantiomer 1) the Ki was 3100 nM.

molecular target: T2, 5-hydroxytryptamine receptor 6; test: Antagonist activity at human 5-HT6 receptor assessed as inhibition of 5-HT-induced cAMP level treated for 10 mins prior to 5-HT challenge for 30 mins by homogeneous time-resolved fluorescent assay; format: functional; settings: not given

Point of comparison: `O=C1CC(c2ccccc2)CN1c1cnc2c(N3CCNCC3)cccc2c1` (single isomer, unassigned; enantiomer 1), IC50 8 nM. Against it:
- O=C1CC(c2ccccc2)CN1c1cnc2c(N3CCNCC3)cccc2c1 (racemic) — 1.9-fold higher, 15 nM

molecular target: 5-hydroxytryptamine receptor 2B (Homo sapiens, UniProt P41595); test: Binding affinity to 5-HT2B receptor (unknown origin); settings: not given
Sequence (P41595 whole entry): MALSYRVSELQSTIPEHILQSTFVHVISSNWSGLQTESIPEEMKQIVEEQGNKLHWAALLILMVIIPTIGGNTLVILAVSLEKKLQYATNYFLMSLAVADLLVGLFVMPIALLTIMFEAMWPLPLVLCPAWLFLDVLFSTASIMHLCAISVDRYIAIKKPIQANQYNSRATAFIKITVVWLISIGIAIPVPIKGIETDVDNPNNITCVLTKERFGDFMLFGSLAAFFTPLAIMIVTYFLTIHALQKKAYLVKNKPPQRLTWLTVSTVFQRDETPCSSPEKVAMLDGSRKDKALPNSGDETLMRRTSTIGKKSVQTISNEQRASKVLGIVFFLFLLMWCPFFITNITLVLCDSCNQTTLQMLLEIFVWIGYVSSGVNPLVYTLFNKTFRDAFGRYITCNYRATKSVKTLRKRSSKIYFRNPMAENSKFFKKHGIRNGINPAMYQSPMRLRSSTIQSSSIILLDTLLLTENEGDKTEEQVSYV

Compound `O=C1CC(c2ccccc2)CN1c1cnc2c(N3CCNCC3)cccc2c1` (single isomer, unassigned; enantiomer 1) has a Ki of over 30000 nM.

— ChEMBL document CHEMBL3259596, “Lactam and oxazolidinone derived potent 5-hydroxytryptamine 6 receptor antagonists” (Bioorg Med Chem Lett, 2014)
